Experimental data reported in ChEMBL document CHEMBL5257020, “Discovery of a 9-mer Cationic Peptide (LTX-315) as a Potential First in Class Oncolytic Peptide” (J Med Chem, 2016).
Where a SMILES comes first, the peptide text is derived from it. [ ]: non-standard residue; d: D form. ξ: configuration not given here. Bip = N[C@@H](Cc1ccc(-c2ccccc2)cc1)C(=O)O; ξDip = NC(C(=O)O)C(c1ccccc1)c1ccccc1

Assays:
[1] = test system: Ramos; assay: Cytotoxicity against human Ramos cells assessed as inhibition of cell proliferation incubated for 4 hrs by MTS assay; type: functional, cell-based
Summary of the method: (§1)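 Cells grown in RPMI-1640 with 2 mM L-glutamine and 10% FBS, plated, then held 24 h at 37 °C. Adherent lines washed once in FBS-free medium. Cells exposed 4 h at 37 °C, 5% CO2 in FBS-free medium to 10 concentrations (1/4 steps, 400 μM top). 1% Triton X-100 served as positive control. MTS/PMS added for 2 h, then OD 490 nm read. IC50 from semilog curves; three independent experiments, quadruplicate wells.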

[2] = Cytotoxicity against human MINO cells assessed as inhibition of cell proliferation incubated for 4 hrs by MTS assay; type: functional, cell-based; summary of the method: as §1
[3] = test system: KARPAS-299; assay: Cytotoxicity against human KARPAS-299 cells assessed as inhibition of cell proliferation incubated for 4 hrs by MTS assay; type: functional, cell-based; settings: KARPAS-299, 4 h; summary of the method: as §1
[4] = test system: CCRF-CEM; assay: Cytotoxicity against human CCRF-CEM cells assessed as inhibition of cell proliferation incubated for 4 hrs by MTS assay; type: functional, cell-based; summary of the method: as §1
[5] = test system: A20; assay: Cytotoxicity against mouse A20 lymphoma cells assessed as inhibition of cell proliferation incubated for 4 hrs by MTT assay; type: functional, cell-based; settings: A20, 4 h
Summary of the method: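 Murine A20 cells cultured in RPMI-1640 with 2 mM L-glutamine, 1.5 g/L sodium bicarbonate, 4.5 g/L glucose, 10 mM HEPES, 1.0 mM sodium pyruvate, 0.05 mM 2-mercaptoethanol and 10% FBS, without antibiotics, at 37 °C, 5% CO2. IC50 from three or more independent measurements, given as mean ± SD.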

[6] = test system: HL60/ADR; assay: Cytotoxicity against human HL60/ADR cells assessed as inhibition of cell proliferation incubated for 4 hrs by MTS assay; type: functional, cell-based; summary of the method: as §1
[7] = test system: MCF7; assay: Cytotoxicity against human MCF7 cells assessed as inhibition of cell proliferation incubated for 4 hrs by MTS assay; type: functional, cell-based; settings: MCF7, 4 h; summary of the method: as §1
[8] = test system: IGROV-1; assay: Cytotoxicity against human IGROV-1 cells assessed as inhibition of cell proliferation incubated for 4 hrs by MTS assay; type: functional, cell-based; settings: IGROV-1, 4 h; summary of the method: as §1
[9] = Cytotoxicity against human IGROV(CDDP) cells assessed as inhibition of cell proliferation incubated for 4 hrs by MTS assay; type: functional, cell-based; summary of the method: as §1
[10] = test system: K562; assay: Cytotoxicity against human K562 cells assessed as inhibition of cell proliferation incubated for 4 hrs by MTS assay; type: functional, cell-based; settings: K562, 4 h; summary of the method: as §1
[11] = test system: K562; assay: Cytotoxicity in imatinib resistant human K562 cells assessed as inhibition of cell proliferation incubated for 4 hrs by MTS assay; type: functional, cell-based; settings: K562, 4 h
Summary of the method: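 Oncodesign panel MTS/PMS assay. Cells in RPMI-1640 + 10% FBS. After 24 h pre-plating, adherent lines washed in FBS-free medium. Cells exposed 4 h at 37 °C in FBS-free medium to 10 concentrations, 1/4 dilutions from 400 μM top. Triton X-100 (1% final) positive control. MTS/PMS added, 2 h, OD 490 nm. IC50 from semilog curves. Three independent experiments, quadruplicate wells.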

[12] = test system: Daudi; assay: Cytotoxicity against human Daudi cells assessed as inhibition of cell proliferation incubated for 4 hrs by MTS assay; type: functional, cell-based; summary of the method: as §1
[13] = test system: Toledo; assay: Cytotoxicity against human Toledo cells assessed as inhibition of cell proliferation incubated for 4 hrs by MTS assay; type: functional, cell-based; summary of the method: as §1
[14] = test system: U-937; assay: Cytotoxicity against human U-937 cells assessed as inhibition of cell proliferation incubated for 4 hrs by MTS assay; type: functional, cell-based; settings: U-937, 4 h; summary of the method: as §1
[15] = test system: CEM-VLB; assay: Cytotoxicity against human CCRF-CEM/VLB cells assessed as inhibition of cell proliferation incubated for 4 hrs by MTS assay; type: functional, cell-based; summary of the method: as §1
[16] = test system: RPMI-8226; assay: Cytotoxicity against human RPMI-8226 cells assessed as inhibition of cell proliferation incubated for 4 hrs by MTS assay; type: functional, cell-based; settings: RPMI-8226, 4 h; summary of the method: as §1
[17] = test system: SH-SY5Y; assay: Cytotoxicity against human SH-SY5Y cells assessed as inhibition of cell proliferation incubated for 4 hrs by MTS assay; type: functional, cell-based; summary of the method: as §1
[18] = test system: SK-N-AS; assay: Cytotoxicity against human SK-N-AS cells assessed as inhibition of cell proliferation incubated for 4 hrs by MTS assay; type: functional, cell-based; summary of the method: as §1
[19] = test system: MDA-MB-231; assay: Cytotoxicity against human MDA-MB-231 cells assessed as inhibition of cell proliferation incubated for 4 hrs by MTS assay; type: functional, cell-based; settings: MDA-MB-231, 4 h; summary of the method: as §1
[20] = test system: MDA-MB-435S; assay: Cytotoxicity against human MDA-MB-435S cells assessed as inhibition of cell proliferation incubated for 4 hrs by MTS assay; type: functional, cell-based; summary of the method: as §1
[21] = test system: HCT-15; assay: Cytotoxicity against human HCT-15 cells assessed as inhibition of cell proliferation incubated for 4 hrs by MTS assay; type: functional, cell-based; settings: HCT-15, 4 h; summary of the method: as §1
[22] = Cytotoxicity against human HUVEC-C cells assessed as inhibition of cell proliferation incubated for 4 hrs by MTS assay; type: toxicity, cell-based; summary of the method: as §1
[23] = test system: 786-0; assay: Cytotoxicity against human 786-0 cells assessed as inhibition of cell proliferation incubated for 4 hrs by MTS assay; type: functional, cell-based; settings: 786-0, 4 h; summary of the method: as §1
[24] = test system: HepG2; assay: Cytotoxicity against human HepG2 cells assessed as inhibition of cell proliferation incubated for 4 hrs by MTS assay; type: functional, cell-based; settings: HepG2, 4 h; summary of the method: as §1
[25] = test system: SK-HEP1; assay: Cytotoxicity against human SK-HEP1 cells assessed as inhibition of cell proliferation incubated for 4 hrs by MTS assay; type: functional, cell-based; settings: SK-HEP1, 4 h; summary of the method: as §1
[26] = test system: A549; assay: Cytotoxicity against human A549 cells assessed as inhibition of cell proliferation incubated for 4 hrs by MTS assay; type: functional, cell-based; settings: A549, 4 h; summary of the method: as §1
[27] = test system: Calu-6; assay: Cytotoxicity against human Calu-6 cells assessed as inhibition of cell proliferation incubated for 4 hrs by MTS assay; type: functional, cell-based; settings: Calu-6, 4 h; summary of the method: as §1
[28] = Cytotoxicity against human MRC5 cells assessed as inhibition of cell proliferation incubated for 4 hrs by MTS assay; type: toxicity, cell-based; summary of the method: as §1
[29] = test system: NCI-H460; assay: Cytotoxicity against human NCI-H460 cells assessed as inhibition of cell proliferation incubated for 4 hrs by MTS assay; type: functional, cell-based; settings: NCI-H460, 4 h; summary of the method: as §1
[30] = test system: BXPC-3; assay: Cytotoxicity against human BXPC-3 cells assessed as inhibition of cell proliferation incubated for 4 hrs by MTS assay; type: functional, cell-based; settings: BXPC-3, 4 h; summary of the method: as §1
[31] = test system: PANC-1; assay: Cytotoxicity against human PANC-1 cells assessed as inhibition of cell proliferation incubated for 4 hrs by MTS assay; type: functional, cell-based; settings: PANC-1, 4 h; summary of the method: as §1
[32] = test system: DU-145; assay: Cytotoxicity against human DU-145 cells assessed as inhibition of cell proliferation incubated for 4 hrs by MTS assay; type: functional, cell-based; settings: DU-145, 4 h; summary of the method: as §1
[33] = test system: A-431; assay: Cytotoxicity against human A-431 cells assessed as inhibition of cell proliferation incubated for 4 hrs by MTS assay; type: functional, cell-based; settings: A-431, 4 h; summary of the method: as §1
[34] = test system: Malme-3M; assay: Cytotoxicity against human Malme-3M cells assessed as inhibition of cell proliferation incubated for 4 hrs by MTS assay; type: functional, cell-based; summary of the method: as §1
[35] = test system: SK-MEL-2; assay: Cytotoxicity against human SK-MEL-2 cells assessed as inhibition of cell proliferation incubated for 4 hrs by MTS assay; type: functional, cell-based; settings: SK-MEL-2, 4 h; summary of the method: as §1
[36] = Cytotoxicity against human Hs 445 cells assessed as inhibition of cell proliferation incubated for 4 hrs by MTS assay; type: functional, cell-based; settings: Hs 445, 4 h; summary of the method: as §1
[37] = Cytotoxicity against human U-87 MG cells assessed as inhibition of cell proliferation incubated for 4 hrs by MTS assay; type: functional, cell-based, U-87MG ATCC; summary of the method: as §1

Structure (SMILES)	IC50 [1]	IC50 [2]	IC50 [3]	IC50 [4]	IC50 [5]	IC50 [6]	IC50 [7]	IC50 [8]	IC50 [9]	IC50 [10]	IC50 [11]	IC50 [12]	IC50 [13]	IC50 [14]	IC50 [15]	IC50 [16]	IC50 [17]	IC50 [18]	IC50 [19]	IC50 [20]	further results
NCCCC[C@H](NC(=O)C(NC(=O)[C@H](Cc1c[nH]c2ccccc12)NC(=O)[C@H](CCCCN)NC(=O)[C@H](CCCCN)NC(=O)[C@H](Cc1c[nH]c2ccccc12)NC(=O)[C@H](Cc1c[nH]c2ccccc12)NC(=O)[C@H](CCCCN)NC(=O)[C@@H](N)CCCCN)C(c1ccccc1)c1ccccc1)C(N)=O (some centres undefined) (H-KKWWKKW[ξDip]K-NH2)	1.7 µM	3.7 µM	4.8 µM	2.6 µM	8.3 µM	3 µM	2.2 µM	6.4 µM	3.2 µM	3 µM	3 µM	4 µM	2.3 µM	1.2 µM	2.4 µM	1.9 µM	3.3 µM	2.5 µM	3.6 µM	3.1 µM	IC50 [21]: 3.8 µM; IC50 at 4 h [22]: 16.3 µM; IC50 [23]: 5.8 µM; IC50 [24]: 6.7 µM; IC50 [25]: 5.1 µM; IC50 [26]: 2.8 µM; IC50 [27]: 2.1 µM; IC50 at 4 h [28]: 9.2 µM; IC50 [29]: 3.4 µM; IC50 [30]: 3.7 µM; IC50 [31]: 3.8 µM; IC50 [32]: 3.9 µM; IC50 [33]: 3.2 µM; IC50 [34]: 3.3 µM; IC50 [35]: 5.2 µM; IC50 [36]: 1.7 µM; IC50 [37]: 6.6 µM
NCCCC[C@H](NC(=O)[C@H](Cc1c[nH]c2ccccc12)NC(=O)[C@H](Cc1c[nH]c2ccccc12)NC(=O)[C@H](CCCCN)NC(=O)[C@H](CCCCN)NC(=O)[C@H](Cc1c[nH]c2ccccc12)NC(=O)[C@H](Cc1ccc(-c2ccccc2)cc1)NC(=O)[C@H](CCCCN)NC(=O)[C@@H](N)CCCCN)C(N)=O (H-KK[Bip]WKKWWK-NH2)	3.8 µM	5.9 µM	8.7 µM	5.3 µM	8.3 µM	4.9 µM	4.6 µM	14.3 µM	6.6 µM	7.4 µM	7.6 µM	7.9 µM	5.4 µM	2.7 µM	4 µM	4.1 µM	8.8 µM	6 µM	9.3 µM	9.8 µM	IC50 [21]: 10 µM; IC50 at 4 h [22]: 33 µM; IC50 [23]: 13.8 µM; IC50 [24]: 8.7 µM; IC50 [25]: 7.9 µM; IC50 [26]: 7.8 µM; IC50 [27]: 4.9 µM; IC50 at 4 h [28]: 27.9 µM; IC50 [29]: 8.7 µM; IC50 [30]: 8.2 µM; IC50 [31]: 9.5 µM; IC50 [32]: 8.2 µM; IC50 [33]: 7.1 µM; IC50 [34]: 7.1 µM; IC50 [35]: 11 µM; IC50 [36]: 2.5 µM; IC50 [37]: 16.9 µM
